Converted amounts (≈) assume the structure as drawn. The source made the active and inactive calls. No cut-off for these calls is given here.

The record followed here is ChEMBL document CHEMBL4130356, “Design, synthesis and 2D QSAR study of novel pyridine and quinolone hydrazone derivatives as potential antimicrobial and antitubercular agents” (Eur J Med Chem, 2017).

The subject of data set [1] is Mycobacterium tuberculosis. Kind of data set: Antimycobacterial activity against Mycobacterium tuberculosis RCMB 010126 clinical isolate after 7 days by MABA. Type of data set: functional. In outline:
(§1)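 Inoculum from fresh LJ culture resuspended in 7H9-S broth with casitone, glycerol and OADC, adjusted to McFarland No. 1 and diluted 1:20. Serial two-fold compound dilutions in 7H9-S; isoniazid reference. Incubated 7 days at 37°C in air, then Alamar blue added and incubated overnight. Percent inhibition = 1 − (test well/growth-control mean) × 100; MIC = lowest concentration preventing blue-to-pink change.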

The subject of data set [2] is Streptococcus pneumoniae. Kind of data set: Antimicrobial activity against Streptococcus pneumoniae RCMB 010010 assessed as diameter of zone inhibition at 100 ug/ml after 24 hrs by agar well diffusion assay. Type of data set: functional. The settings on record: RCMB 010010, 24 h, read-out: DIZ. A digest of the protocol: (§2)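 Agar well diffusion on nutrient agar plates seeded with the bacterium, using 1 cm wells. Plates were held at 4°C for 1 h for diffusion, then incubated at 37°C. Inhibition zone diameters were measured at 24 h. Ciprofloxacin was the positive control. Run in triplicate, with the mean zone reported.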

Data set [3] relates to Escherichia coli. The data set can be described thus: Antimicrobial activity against Escherichia coli RCMB 010052 after 24 hrs by serial dilution method. The format is functional. To be noted: RCMB 010052, 24 h. A digest of the protocol:
(§3)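 Serial twofold dilution in microtiter plates starting from a 100 mmol stock in DMSO; final concentrations 125 down to 0.12 […]. Incubated at 37°C and read on a microplate reader after 24 h. Ciprofloxacin was the reference. Run in triplicate, with the average taken. MIC was the lowest concentration inhibiting growth.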

In data set [4] the test system is Staphylococcus aureus. The data set can be described thus: Antimicrobial activity against Staphylococcus aureus RCMB 010028 assessed as diameter of zone inhibition at 100 ug/ml after 24 hrs by agar well diffusion assay. The format is functional. The settings on record: RCMB 010028, 24 h, read-out: DIZ. In outline: as §2
Data set [5] relates to Candida albicans. Kind of data set: Antimicrobial activity against Candida albicans RCMB 05036 after 48 hrs by serial dilution method. Type of data set: functional. To be noted: RCMB 05036, 48 h. In outline: (§4)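 Serial twofold dilution in microtiter plates starting from a 100 mmol stock in DMSO; final concentrations 125 down to 0.12 […]. Incubated at 28°C and read on a microplate reader after 48 h. Amphotericin B was the reference. Run in triplicate, with the average taken. MIC was the lowest concentration inhibiting growth.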

Data set [6] has as its system Streptococcus pneumoniae. The data set can be described thus: Antimicrobial activity against Streptococcus pneumoniae RCMB 010010 after 24 hrs by serial dilution method. Type of data set: functional. To be noted: RCMB 010010, 24 h. A digest of the protocol:
as §3

The subject of data set [7] is Candida albicans. The data set can be described thus: Antimicrobial activity against Candida albicans RCMB 05036 assessed as diameter of zone inhibition at 100 ug/ml after 48 hrs by agar well diffusion assay. The settings on record: RCMB 05036, 48 h, read-out: DIZ. The format is functional. A digest of the protocol: (§5)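 Agar well diffusion on malt agar plates seeded with the fungus, using 1 cm wells. Plates were held at 4°C for 1 h for diffusion, then incubated at 28°C. Inhibition zone diameters were measured at 48 h. Amphotericin B was the positive control. Run in triplicate, with the mean zone reported.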

The test system of data set [8] is Escherichia coli. The data set can be described thus: Potency index, ratio of ciprofloxacin MIC to test compound MIC for Escherichia coli RCMB 010052. The format is functional.
Data set [9] relates to Pseudomonas aeruginosa. The settings on record: RCMB 010043, 100 ug/ml.
For data set [10], the system named is Aspergillus fumigatus. Kind of data set: Antimicrobial activity against Aspergillus fumigatus RCMB 02568 assessed as diameter of zone inhibition at 100 ug/ml after 48 hrs by agar well diffusion assay. To be noted: RCMB 02568, 48 h, read-out: DIZ. Type of data set: functional. In outline:
as §5

The subject of data set [11] is Mycobacterium tuberculosis. Kind of data set: Antimycobacterial activity against Mycobacterium tuberculosis RCMB 010126 clinical isolate assessed as inhibition zone after 7 days by MABA. The format is functional. In outline: as §1
Data set [12] deals with Pseudomonas aeruginosa. The settings on record: RCMB 010043.
The subject of data set [13] is Aspergillus fumigatus. Kind of data set: Antimicrobial activity against Aspergillus fumigatus RCMB 02568 after 48 hrs by serial dilution method. The format is functional. To be noted: RCMB 02568, 48 h. A digest of the protocol: as §4
For data set [14], the system named is Staphylococcus aureus. Kind of data set: Antimicrobial activity against Staphylococcus aureus RCMB 010028 after 24 hrs by serial dilution method. Type of data set: functional. To be noted: RCMB 010028, 24 h. A digest of the protocol:
as §3

Data set [15] has as its system Escherichia coli. The data set can be described thus: Antimicrobial activity against Escherichia coli RCMB 010052 assessed as diameter of zone inhibition at 100 ug/ml after 24 hrs by agar well diffusion assay. The format is functional. To be noted: RCMB 010052, 24 h, read-out: DIZ. In outline:
as §2

Data set [16] can be described thus: Selectivity index, ratio of IC50 for human WI38 cells to MIC for Mycobacterium tuberculosis RCMB 010126 clinical isolate. Type of data set: toxicity. To be noted: read-out: Selectivity Index. A digest of the protocol:
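WI-38 human lung fibroblasts grown in DMEM with 10% FBS at 37°C and 5% CO2, seeded at 1×10^4 cells/well, and exposed to serial two-fold dilutions in triplicate. Viability read by crystal violet stain at 490 nm. IC50 taken from dose-response plots. Ratio uses this IC50 against the MABA MIC for M. tuberculosis.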

The test system of another data set is WI-38. The data set can be described thus: Cytotoxicity against human WI38 cells assessed as reduction in cell viability after 24 hrs by crystal violet staining-based colorimetric method. To be noted: WI-38, 24 h. In outline:
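WI-38 cells were grown in DMEM with 10% FBS at 37°C and 5% CO2, then seeded at 1×10^4 cells/well. Serial twofold dilutions were added, three wells per concentration. Viability was read by crystal violet stain, solubilised in 30% acetic acid, at 490 nm. Run in triplicate. IC50 was estimated from dose-response plots.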

For data set [17], the system named is Streptococcus pneumoniae. Kind of data set: Potency index, ratio of ampicillin MIC to test compound MIC for Streptococcus pneumoniae RCMB 010010. The format is functional.
The mark [18] stands for this setting: Mycobacterium tuberculosis, RCMB 010126, 168 h.

Regarding `O=C(N/N=C/c1ccc(Cl)cc1Cl)c1c[nH]c2cc(Cl)ccc2c1=O`, the MIC result (in data set [1]; in the data set on Pseudomonas aeruginosa [12]) was “inactive” in each case. Further, the zone of inhibition at 100 µg/mL with Streptococcus pneumoniae [2] turned out to be 22.1 mm; in the data set with Staphylococcus aureus [4] it was 20.6 mm; with Candida albicans [7] it was 19.6 mm; with Aspergillus fumigatus [10], 20.3 mm; in the data set on Escherichia coli [15], 24.3 mm. Also, the MIC in the data set on Escherichia coli [3] is 0.49 µg/mL (≈ 1.24 µM); in the data set on Candida albicans [5] it was 3.9 µg/mL (≈ 9.88 µM); in the data set with Streptococcus pneumoniae [6], 0.98 µg/mL (≈ 2.48 µM); in the data set with Aspergillus fumigatus [13], 3.9 µg/mL (≈ 9.88 µM); against Staphylococcus aureus [14] it was 1.95 µg/mL (≈ 4.94 µM). Moreover, in the data set with Escherichia coli [8], the Ratio is on record as 2. Also, the DIZ entry in the data set on Pseudomonas aeruginosa [9] is “inactive”. Further, in data set [11], the “inhibition zone (IZ)” value is “inactive”.
For `COc1ccc(OC)c(/C=N/NC(=O)c2ccc(-c3ccc(Cl)cc3)nc2C)c1`, the MIC in data set [1] (setting [18]) came out at 0.39 µg/mL (≈ 0.952 µM); with Escherichia coli [3], 0.49 µg/mL (≈ 1.2 µM); against Candida albicans [5] it was 0.98 µg/mL (≈ 2.39 µM); in the data set with Streptococcus pneumoniae [6], 0.49 µg/mL (≈ 1.2 µM); in the data set on Aspergillus fumigatus [13] it was 0.98 µg/mL (≈ 2.39 µM); in the data set on Staphylococcus aureus [14] it was 0.98 µg/mL (≈ 2.39 µM). Besides, the selectivity ratio in [16] worked out at 1280. The zone of inhibition at 100 µg/mL came out at 24.3 mm in the data set on Streptococcus pneumoniae [2]; 22.3 mm in the data set on Staphylococcus aureus [4]; 22.5 mm in the data set with Candida albicans [7]; 24.3 mm in the data set with Aspergillus fumigatus [10]; 24.3 mm in the data set with Escherichia coli [15]. The Ratio with Escherichia coli [8] and in the data set with Streptococcus pneumoniae [17] was 2 each time. In addition, the DIZ entry in the data set with Pseudomonas aeruginosa [9] is “inactive”. For the same compound, in the data set with WI-38, the IC50 was 500 µg/mL (≈ 1220 µM). In data set [11], the “inhibition zone (IZ)” value is 85.32 mm. The MIC result in the data set on Pseudomonas aeruginosa [12] is “inactive”.
As for `COc1ccc(/C=N/NC(=O)c2ccc(-c3ccc(Cl)cc3)nc2C)cc1`, the MIC turned out to be 0.78 µg/mL (≈ 2.05 µM) in data set [1] (setting [18]); 1.95 µg/mL (≈ 5.13 µM) in the data set on Escherichia coli [3]; 3.9 µg/mL (≈ 10.3 µM) in the data set with Candida albicans [5]; 1.95 µg/mL (≈ 5.13 µM) in the data set on Streptococcus pneumoniae [6]; 1.95 µg/mL (≈ 5.13 µM) against Aspergillus fumigatus [13]; 3.9 µg/mL (≈ 10.3 µM) against Staphylococcus aureus [14]. Also, in data set [16], the selectivity ratio was determined as 641. Also, the zone of inhibition at 100 µg/mL in the data set on Streptococcus pneumoniae [2] amounted to 21.3 mm; with Staphylococcus aureus [4], 20.1 mm; in the data set on Candida albicans [7] it was 19.2 mm; in the data set on Aspergillus fumigatus [10] it was 20.9 mm; in the data set with Escherichia coli [15], 20.9 mm. The DIZ entry in the data set with Pseudomonas aeruginosa [9] is “inactive”. In addition, the IC50 in the data set on WI-38 turned out to be 500 µg/mL (≈ 1320 µM). In addition, in data set [11], the “inhibition zone (IZ)” value came to 70.34 mm. The MIC result with Pseudomonas aeruginosa [12] is “inactive”.
Regarding `COc1cc(/C=N/NC(=O)c2ccc(-c3ccc(Cl)cc3)nc2C)cc(OC)c1OC`, the MIC in data set [1] (setting [18]) worked out at 0.78 µg/mL (≈ 1.77 µM); in the data set on Escherichia coli [3] it was 1.95 µg/mL (≈ 4.43 µM); with Candida albicans [5] it was 1.95 µg/mL (≈ 4.43 µM); in the data set on Streptococcus pneumoniae [6], 1.95 µg/mL (≈ 4.43 µM); with Aspergillus fumigatus [13] it was 0.98 µg/mL (≈ 2.23 µM); in the data set on Staphylococcus aureus [14] it was 0.98 µg/mL (≈ 2.23 µM). Also, the selectivity ratio in [16] amounted to 52.7. In addition, the zone of inhibition at 100 µg/mL in the data set with Streptococcus pneumoniae [2] stood at 21.3 mm; in the data set on Staphylococcus aureus [4] it was 23.4 mm; in the data set with Candida albicans [7] it was 20.4 mm; in the data set with Aspergillus fumigatus [10], 21.8 mm; in the data set with Escherichia coli [15], 21.3 mm. Moreover, in the data set on Pseudomonas aeruginosa [9], the DIZ result was “inactive”. Moreover, the IC50 in the data set with WI-38 is 41.1 µg/mL (≈ 93.4 µM). Further, the “inhibition zone (IZ)” value in data set [11] came out at 68.42 mm. The MIC entry in the data set with Pseudomonas aeruginosa [12] is “inactive”.
For `Cc1nc(-c2cccc(Cl)c2)ccc1C(=O)N/N=C/c1ccc(Cl)cc1`, the MIC in data set [1] (setting [18]) came to 6.24 µg/mL (≈ 16.2 µM); against Escherichia coli [3], 0.49 µg/mL (≈ 1.28 µM); with Candida albicans [5], 3.9 µg/mL (≈ 10.1 µM); in the data set on Streptococcus pneumoniae [6], 1.95 µg/mL (≈ 5.07 µM); against Aspergillus fumigatus [13], 1.95 µg/mL (≈ 5.07 µM); with Staphylococcus aureus [14], 1.95 µg/mL (≈ 5.07 µM). Further, the zone of inhibition at 100 µg/mL in the data set with Streptococcus pneumoniae [2] was found to be 21.3 mm; with Staphylococcus aureus [4], 19.6 mm; in the data set with Candida albicans [7], 17.9 mm; in the data set with Aspergillus fumigatus [10], 20.3 mm; with Escherichia coli [15], 23.7 mm. Further, the Ratio in the data set on Escherichia coli [8] turned out to be 2. The DIZ entry in the data set with Pseudomonas aeruginosa [9] was “inactive”. In addition, the “inhibition zone (IZ)” value in data set [11] was 43.25 mm. The MIC entry with Pseudomonas aeruginosa [12] was “inactive”.
